Measured values: ChEMBL document CHEMBL4825680, “Structure-based discovery of potent and selective small-molecule inhibitors targeting signal transducer and activator of transcription 3 (STAT3)” (Eur J Med Chem, 2021)
Calls of active or inactive are those of the source. The rule behind the calls is not given here.

Assays:
MDA-MB-468 [1] = test: Induction of apoptosis in human MDA-MB-468 cells assessed as increase in PARP cleavage at 1 uM after 48 hrs by Western blot analysis; assay type: functional, cell-based
Method in brief: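 Cells were treated with vehicle (0.1% DMSO) or compound, then analysed by western blot of RIPA lysates (20–50 μg protein, SDS-PAGE, PVDF) for PARP and cleaved caspase-7, with β-actin as loading control. Three independent experiments.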

MDA-MB-231 [2] = test: Induction of apoptosis in human MDA-MB-231 cells assessed as early apoptotic cells at 1 uM after 48 hrs by Annexin-V-FITC/propidium iodide staining based flow cytometric analysis (reference value: 2.98%); assay type: functional
MDA-MB-468 [3] = test: Inhibition of colony formation in human MDA-MB-468 cells at 0.3 uM after 10 to 15 days by crystal violet staining based assay; assay type: functional, cell-based; conditions: time 10-15 day
Method in brief: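 Cells seeded at 0.5×10^3–1×10^3 per well; compound added the next day. Medium and compound renewed every 2–3 days. After about 10–15 days, colonies fixed with 4% paraformaldehyde, stained with crystal violet, scanned and quantified by image analysis. Triplicate.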

[4] = molecular target: T1, Signal transducer and activator of transcription 3 (Homo sapiens, UniProt P40763); test: Inhibition of STAT3 in human MDA-MB-231 cells assessed as downregulation of Mcl-1 expression at 0.3 to 3 uM after 24 hrs by western blot analysis; assay type: cell-based; conditions: dose 0.3-3 µM
Method in brief: (§1)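 TNBC cells given vehicle (0.1% DMSO) or graded compound levels for 24 h, lysed in RIPA with PMSF and phosphatase inhibitors. BCA-quantified lysate (20–50 µg) run on SDS-PAGE, transferred to PVDF, blocked in 5% BSA. Probed overnight at 4 °C for Bcl-xL, Mcl-1 and c-Myc, with β-actin. HRP secondary, ECL detection. Three independent experiments.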

[5] = molecular target: T1, Signal transducer and activator of transcription 3; test: Inhibition of STAT3 phosphorylation at Ser727 residue in human MDA-MB-231 cells at 3 uM after 3 hrs by Western blotting analysis; assay type: cell-based
MDA-MB-231 [6] = test: Induction of apoptosis in human MDA-MB-231 cells assessed as viable cells at 1 uM after 48 hrs by Annexin-V-FITC/propidium iodide staining based flow cytometric analysis (reference value: 93.4%); assay type: functional; conditions: read-out: Activity
MDA231-LM2-4175 [7] = test: Antitumor activity against human MDA231-LM2-4175 cells xenografted in mouse assessed as reduction in Bcl-xL expression at 5 to 15 mg/kg, iv administered once daily for 20 days by Western blotting analysis; assay type: functional, organism-based; conditions: dose 5-15 mg/kg, time 20.0 day
MDA-MB-468 [8] = test: Induction of apoptosis in human MDA-MB-468 cells assessed as late apoptotic cells at 1 uM after 48 hrs by Annexin-V-FITC/propidium iodide staining based flow cytometric analysis (reference value: 1.25%); assay type: functional
[9] = molecular target: T1, Signal transducer and activator of transcription 3; test: Inhibition of STAT3 phosphorylation at Tyr705 residue in human MDA-MB-231 cells after 3 hrs by Western blotting analysis; assay type: cell-based; conditions: dose 0.3-3 µM
[10] = molecular target: T1, Signal transducer and activator of transcription 3; test: Inhibition of STAT3 in human MDA-MB-468 cells assessed as downregulation of c-Myc expression at 0.3 to 3 uM after 24 hrs by western blot analysis; assay type: cell-based; conditions: dose 0.3-3 µM; method in brief: as §1
MDA-MB-231 [11] = test: Induction of apoptosis in human MDA-MB-231 cells assessed as early apoptotic cells at 3 uM after 48 hrs by Annexin-V-FITC/propidium iodide staining based flow cytometric analysis (reference value: 2.98%); assay type: functional
MGC-803 = test: Antiproliferative activity against human MGC-803 cells; assay type: functional, cell-based
[12] = molecular target: T1, Signal transducer and activator of transcription 3; test: Inhibition of STAT3 in human MDA-MB-231 cells assessed as downregulation of Bcl-xL expression at 0.3 to 3 uM after 24 hrs by western blot analysis; assay type: cell-based; conditions: dose 0.3-3 µM; method in brief: as §1
[13] = molecular target: T1, Signal transducer and activator of transcription 3; test: Inhibition of phosphorylated STAT3 nuclear translocation in human MDA-MB-231 cells after 12 hrs by immunofluorescence analysis; assay type: cell-based; conditions: dose 0.3-3 µM
Method in brief: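 MDA-MB-231 cells (constitutively active STAT3) treated with vehicle or compound for 12 h. Immunofluorescence staining with a p-STAT3-specific primary antibody and an Alexa Fluor secondary antibody.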

HCC70 = test: Inhibition of cell invasion in human HCC70 cells incubated for 12 hrs by crystal violet staining based transwell assay; assay type: functional; conditions: dose 1-3 µM
Method in brief: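 Cells seeded at 1.5×10^4–3×10^4 per well in the upper chamber of 8.0 µm pore Transwell inserts and treated with graded compound for 12 h. Non-invading cells removed with cotton. Invaded cells fixed in 4% paraformaldehyde, stained with crystal violet, photographed and counted. Triplicate.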

MDA-MB-231 [14] = test: Antiproliferative activity against STAT3 knocked down human MDA-MB-231 cells assessed as reduction in cell viability; assay type: functional, cell-based
Method in brief: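 MDA-MB-231 cells at 60–70% confluence were transfected with STAT3 siRNA or negative-control siRNA using DharmaFECT. Viability was then read by CCK-8.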

A549 = test: Antiproliferative activity against human A549 cells; assay type: functional, cell-based
MDA231-LM2-4175 [15] = test: Antitumor activity against human MDA231-LM2-4175 cells xenografted in mouse assessed as reduction in Mcl expression at 5 to 15 mg/kg, iv administered once daily for 20 days by Western blotting analysis; assay type: functional, organism-based; conditions: dose 5-15 mg/kg, time 20.0 day
[16] = molecular target: T1, Signal transducer and activator of transcription 3; test: Inhibition of Flag-tagged STAT3 dimerization (unknown origin) expressed in HEK293T cells after 24 hrs by confocal microscopic analysis; assay type: cell-based; conditions: dose 1-3 µM
Method in brief: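 HEK-293T cells transfected with HA-STAT3 and Flag-STAT3. After 24 h, treated with vehicle (0.1% DMSO) or compound for 24 h, with IL-6 100 ng/mL added for 30 min. Fixed in paraformaldehyde, permeabilised with Triton X-100, stained with anti-HA and anti-Flag plus Alexa 488/555 secondaries and DAPI. Confocal imaging for colocalisation.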

MDA-MB-468 [17] = test: Induction of apoptosis in human MDA-MB-468 cells assessed as viable cells at 1 uM after 48 hrs by Annexin-V-FITC/propidium iodide staining based flow cytometric analysis (reference value: 95.5%); assay type: functional; conditions: read-out: Activity

T1 sequence (P40763 whole entry): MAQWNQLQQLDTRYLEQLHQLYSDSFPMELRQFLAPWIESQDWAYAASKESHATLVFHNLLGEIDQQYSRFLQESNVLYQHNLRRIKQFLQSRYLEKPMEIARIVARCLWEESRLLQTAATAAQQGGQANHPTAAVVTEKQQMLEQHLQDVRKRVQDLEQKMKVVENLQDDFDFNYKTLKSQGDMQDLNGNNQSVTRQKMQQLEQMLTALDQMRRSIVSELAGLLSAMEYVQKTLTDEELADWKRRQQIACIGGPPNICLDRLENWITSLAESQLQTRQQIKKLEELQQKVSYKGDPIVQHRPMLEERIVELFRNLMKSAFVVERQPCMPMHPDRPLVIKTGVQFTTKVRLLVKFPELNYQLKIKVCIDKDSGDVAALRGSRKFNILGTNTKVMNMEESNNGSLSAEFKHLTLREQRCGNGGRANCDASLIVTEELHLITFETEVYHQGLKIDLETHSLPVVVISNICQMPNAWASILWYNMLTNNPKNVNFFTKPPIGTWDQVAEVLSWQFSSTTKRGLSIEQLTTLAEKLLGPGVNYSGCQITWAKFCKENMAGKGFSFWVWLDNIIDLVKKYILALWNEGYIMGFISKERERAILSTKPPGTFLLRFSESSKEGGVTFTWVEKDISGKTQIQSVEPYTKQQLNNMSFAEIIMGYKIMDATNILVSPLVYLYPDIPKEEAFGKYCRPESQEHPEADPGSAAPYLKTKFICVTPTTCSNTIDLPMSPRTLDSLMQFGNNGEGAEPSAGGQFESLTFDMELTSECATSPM

O=C(Cc1c(-c2ccccc2)nc2ccccn12)Nc1ccc2c(c1)S(=O)(=O)C=C2
Activity (MDA-MB-468 [1]): Active | Activity (MDA-MB-231 [2]): 7.38% | inhibition (MDA-MB-468 [3]): Active | inhibition [4]: Active | inhibition [5]: Active | viability at 1 µM (MDA-MB-231 [6]): 83.5% | Activity (MDA231-LM2-4175 [7]): Active | Activity (MDA-MB-468 [8]): 16.6% | inhibition [9]: Dose-Dependent Effect | inhibition [10]: Active | Activity (MDA-MB-231 [11]): 12.5% | IC50 (MGC-803): 1600 nM | inhibition [12]: Active | inhibition [13]: Dose-Dependent Effect | inhibition (HCC70): Dose-Dependent Effect | Activity (MDA-MB-231 [14]): inactive | IC50 (A549): 1100 nM | Activity (MDA231-LM2-4175 [15]): Active | inhibition [16]: Dose-Dependent Effect | viability at 1 µM (MDA-MB-468 [17]): 57.9%
